From ChEMBL document CHEMBL1130051, “9-Benzyladenines: potent and selective cAMP phosphodiesterase inhibitors” (J Med Chem, 1997)
pIC50, pKi: −log10 of the molar value.

Assays:
[1] = target: Phosphodiesterase 1 (Homo sapiens, UniProt P54750+Q01064+Q14123); assay: Inhibition of phosphodiesterase 1; type: protein assay
In short: (§1)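 Enzyme activity was measured at 1 μM substrate, and the drug concentration giving 50% inhibition was taken as the IC50. IC50 was calculated by linear regression (r = 0.95) as the mean of three determinations, with experimental error about 15%. Values above 200 μM were reported as ns.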

[2] = target: T1, Phosphodiesterase 4 (Homo sapiens, UniProt P27815+Q08499+Q07343+Q08493); assay: Inhibition of phosphodiesterase 4 at 1 uM cAMP; type: protein assay; in short: as §1
[3] = target: T2, Phosphodiesterase 3 (Homo sapiens, UniProt Q14432+Q13370); assay: Inhibition of phosphodiesterase 3 at 1 uM cAMP; type: protein assay; in short: as §1
[4] = target: T3, cGMP-specific 3',5'-cyclic phosphodiesterase (Homo sapiens, UniProt O76074); assay: Inhibition of phosphodiesterase 5; in short: as §1
[5] = target: T3, cGMP-specific 3',5'-cyclic phosphodiesterase; assay: Inhibition of Phosphodiesterase 5
[6] = target: T1, Phosphodiesterase 4; assay: Inhibition of Phosphodiesterase 4; type: protein assay
[7] = target: T4, Adenosine receptor A1 (Homo sapiens, UniProt P30542); assay: Displacement of [3H]CHA from Adenosine A1 receptor
T4 sequence (P30542 whole entry): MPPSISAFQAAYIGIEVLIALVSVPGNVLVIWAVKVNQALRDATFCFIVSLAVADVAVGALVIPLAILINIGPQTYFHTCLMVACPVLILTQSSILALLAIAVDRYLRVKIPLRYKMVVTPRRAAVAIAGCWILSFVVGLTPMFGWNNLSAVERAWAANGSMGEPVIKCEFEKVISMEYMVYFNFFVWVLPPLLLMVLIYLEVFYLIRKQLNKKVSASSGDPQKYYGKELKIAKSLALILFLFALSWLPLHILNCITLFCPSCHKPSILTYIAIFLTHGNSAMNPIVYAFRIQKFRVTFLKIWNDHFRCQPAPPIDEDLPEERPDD

[8] = target: GABA-A receptor; anion channel; assay: Displacement of [3H]diazepam from rat brain GABA-A benzodiazepine receptor
[9] = target: T2, Phosphodiesterase 3; assay: Inhibitory concentration against Phosphodiesterase 3 was tested by linear regression; type: protein assay; in short: as §1
[10] = target: Adenosine A2 receptor (Homo sapiens, UniProt P29275+P29274); assay: Displacement of [3H]NECA from Adenosine A2 receptor; type: protein assay

Row | SMILES | IC50 [2] [µM] | IC50 [3] [µM] | other results
1 | CNc1nc(C(F)(F)F)nc2c1ncn2Cc1ccccc1F | 0.04 | 380 | IC50 [1]: 40 µM; pIC50 [4]: 5.30
2 | CCCCNc1ncnc2c1ncn2Cc1ccccc1F.Cl | 53 | > 200 | –
3 | Cl.Fc1ccccc1Cn1cnc2c(N3CCCCC3)ncnc21 | 121 | > 200 | –
4 | CNc1nc(C)nc2c1ncn2Cc1ccccc1F.CS(=O)(=O)O | 0.2 | 250 | –
5 | CCCCCC[C@@H]([C@@H](C)O)n1cnc2c(N)ncnc21 [EHNA] | – | – | pKi [5]: < 3.70; Ki [6]: > 200 µM
6 | CNc1ncnc2c1nc(C)n2Cc1ccccc1F.CS(=O)(=O)O | 54 | > 200 | –
7 | Nc1nc(C(F)(F)F)nc2c1ncn2Cc1ccccc1 | 1.8 | 101 | –
8 | CNc1nc(C(F)(F)F)nc2c1ncn2CCc1ccccc1 | 0.75 | > 200 | –
9 | CNc1ncnc2c1ncn2Cc1ccccc1.CS(=O)(=O)O | 4.6 | 339 | –
10 | CNc1nc(C(F)(F)F)nc2c1ncn2C | 11 | 331 | –
11 | Nc1ncnc2c1ncn2Cc1ccccc1 [9-BENZYL-9H-ADENINE] | 160 | > 200 | –
12 | CNc1ncnc2c1ncn2Cc1ccccc1F.CS(=O)(=O)O | 3 | – | pKi [5]: 5.19; pIC50 [7]: < 4.00; pIC50 [8]: 4.89; IC50 [9]: 121 µM; Ki [6]: 2 µM; IC50 [10]: > 100 µM
13 | CNc1nc(-c2ccccc2)nc2c1ncn2Cc1ccccc1F.CS(=O)(=O)O | 0.5 | > 200 | –
14 | CN(C)c1nc(C(F)(F)F)nc2c1ncn2Cc1ccccc1 | 11 | 61 | –
